The source made the active and inactive calls. Unless noted, the calls are words filed in the database; no cut-off is given here.
Key:
[1] = Neurotoxicity in CD1 mouse at 300 mg/kg, ip and measured after 0.5 hrs by rotarod test; assay type: toxicity, organism-based; settings: in vivo
Summary of the method: (§1)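 Mice dosed intraperitoneally at 30, 100 and 300 mg/kg, then tested on the rotarod at 0.5 h and 4 h. The value recorded is the minimum dose at which neurotoxicity appeared. A dash means no neurotoxicity at the top dose of 300 mg/kg.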

[2] = Neurotoxicity in Sprague-Dawley rat at 30 mg/kg, po measured after 30 mins by rotarod test; assay type: toxicity, organism-based; settings: in vivo, 0.5 h
Summary of the method: (§2)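 Rats given one oral dose of 30 mg/kg and tested on the rotarod at 0.25, 0.5, 1, 2, 4 and 6 h.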

Rattus norvegicus [3] = assay: Anticonvulsant activity in Sprague-Dawley rat assessed as protection against 150 mA current-induced seizure at 30 mg/kg, po measured after 4 hrs by maximal electroshock seizure test; assay type: functional, organism-based
Summary of the method: (§3)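 Rats received 30 mg/kg orally and were given maximal electroshock at 0.25, 0.5, 1, 2, 4 and 6 h. Read-out is the number of rats protected out of four.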

Rattus norvegicus [4] = assay: Anticonvulsant activity in Sprague-Dawley rat assessed as protection against 150 mA current-induced seizure at 30 mg/kg, po measured after 30 mins by maximal electroshock seizure test; assay type: functional, organism-based; summary of the method: as §3
[5] = Neurotoxicity in Sprague-Dawley rat at 30 mg/kg, po measured after 2 hr by rotarod test; assay type: toxicity, organism-based; settings: in vivo; summary of the method: as §2
[6] = Neurotoxicity in Sprague-Dawley rat at 30 mg/kg, po measured after 1 hr by rotarod test; assay type: toxicity, organism-based; settings: in vivo; summary of the method: as §2
Mus musculus [7] = assay: Anticonvulsant activity in CD1 mouse assessed as protection against 50 mA current-induced seizure at 300 mg/kg, ip and measured after 0.5 hrs by maximal electroshock seizure test; assay type: functional, organism-based
Summary of the method: (§4)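 Mice were screened after intraperitoneal doses of 30, 100 and 300 mg/kg in the maximal electroshock and subcutaneous pentylenetetrazole tests, examined at 0.5 and 4 h. The value recorded is the minimum dose showing activity. No activity up to 300 mg/kg is scored as absent.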

Rattus norvegicus [8] = assay: Anticonvulsant activity in Sprague-Dawley rat assessed as protection against 150 mA current-induced seizure at 30 mg/kg, po measured after 15 mins by maximal electroshock seizure test; assay type: functional, organism-based; summary of the method: as §3
Mus musculus [9] = assay: Anticonvulsant activity in ip dosed CD1 mouse assessed as protection against 50 mA current-induced seizure and measured after 4 hrs by maximal electroshock seizure test; assay type: functional; settings: read-out: MED; summary of the method: as §4
[10] = Neurotoxicity in Sprague-Dawley rat at 30 mg/kg, po measured after 15 mins by rotarod test; assay type: toxicity, organism-based; settings: in vivo, 0.25 h; summary of the method: as §2
Rattus norvegicus [11] = assay: Anticonvulsant activity in Sprague-Dawley rat assessed as protection against 150 mA current-induced seizure at 30 mg/kg, po measured after 2 hrs by maximal electroshock seizure test; assay type: functional, organism-based; summary of the method: as §3
[12] = Neurotoxicity in Sprague-Dawley rat at 30 mg/kg, po measured after 4 hr by rotarod test; assay type: toxicity, organism-based; settings: in vivo; summary of the method: as §2
[13] = Neurotoxicity in CD1 mouse at 300 mg/kg, ip and measured after 4 hrs hrs by rotarod test; assay type: toxicity, organism-based; settings: in vivo; summary of the method: as §1
Mus musculus [14] = assay: Anticonvulsant activity in CD1 mouse assessed as protection against subcutaneous pentylenetetrazole-induced seizures at 300 mg/kg, ip and measured after 0.5 hrs; assay type: functional, organism-based; summary of the method: as §4
Mus musculus [15] = assay: Anticonvulsant activity in CD1 mouse assessed as protection against subcutaneous pentylenetetrazole-induced seizures at 300 mg/kg, ip and measured after 4 hrs; assay type: functional, organism-based; summary of the method: as §4
Rattus norvegicus [16] = assay: Anticonvulsant activity in Sprague-Dawley rat assessed as protection against 150 mA current-induced seizure at 30 mg/kg, po measured after 1 hr by maximal electroshock seizure test; assay type: functional, organism-based; summary of the method: as §3
[17] = Neurotoxicity in Sprague-Dawley rat at 30 mg/kg, po measured after 6 hrs hr by rotarod test; assay type: toxicity, organism-based; settings: in vivo; summary of the method: as §2
[18] = Neurotoxicity in CD1 mouse at 100 mg/kg, ip measured after 1 hr by rotarod test; settings: in vivo
[19] = Neurotoxicity in CD1 mouse at 100 mg/kg, ip measured after 15 mins by rotarod test; settings: in vivo, 0.25 h
[20] = Neurotoxicity in CD1 mouse at 100 mg/kg, ip measured after 2 hrs by rotarod test; settings: in vivo
[21] = Neurotoxicity in CD1 mouse at 100 mg/kg, ip measured after 4 hrs by rotarod test; settings: in vivo
[22] = Neurotoxicity in CD1 mouse at 100 mg/kg, ip measured after 30 mins by rotarod test; settings: in vivo, 0.5 h
Mus musculus [23] = assay: Anticonvulsant activity in CD1 mouse assessed as protection against 32 mA current-induced seizure at 100 mg/kg, ip measured after 2 hrs by 6 Hz psychomotor seizure test
Rattus norvegicus [24] = assay: Anticonvulsant activity in po dosed Sprague-Dawley rat assessed as time to peak effect on protection against 150 mA current-induced seizures; assay type: functional
Summary of the method: (§5)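 Median effective doses were quantified in the maximal electroshock, subcutaneous pentylenetetrazole and 6 Hz tests after intraperitoneal dosing in mice or oral dosing in rats, at the time of peak effect. ED50 values are reported with ranges in parentheses.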

[25] = Protection index, ratio of TD50 for neurotoxicity in ip dosed CD1 mouse by rotarod test to ED50 for anticonvulsant activity in ip dosed CD1 mouse by maximal electroshock seizure test; assay type: toxicity, organism-based; settings: in vivo, read-out: Ratio TD50/ED50
Rattus norvegicus [26] = assay: Anticonvulsant activity in po dosed Sprague-Dawley rat assessed as time to peak effect on protection against subcutaneous pentylenetetrazole-induced seizures; assay type: functional
[27] = Neurotoxicity in ip dosed CD1 mouse and measured after 0.5 hrs by rotarod test; assay type: toxicity, organism-based; settings: in vivo; summary of the method: as §1
Rattus norvegicus [28] = assay: Anticonvulsant activity in po dosed Sprague-Dawley rat assessed as time to peak effect on protection against 32 mA current-induced seizure by 6 Hz psychomotor seizure test; assay type: functional
[29] = Neurotoxicity in ip dosed CD1 mouse assessed as time to peak effect by rotarod test; assay type: toxicity, organism-based; settings: in vivo
[30] = Neurotoxicity in ip dosed CD1 mouse and measured after 4 hrs by rotarod test; assay type: toxicity, organism-based; settings: in vivo; summary of the method: as §1
Mus musculus [31] = assay: Anticonvulsant activity in ip dosed CD1 mouse assessed as time to peak effect on protection against 50 mA current-induced seizures; assay type: functional; summary of the method: as §5
Mus musculus [32] = assay: Anticonvulsant activity in ip dosed CD1 mouse assessed as time to peak effect on protection against subcutaneous pentylenetetrazole-induced seizures; assay type: functional; summary of the method: as §5
[33] = Neurotoxicity in po dosed Sprague-Dawley rat assessed as time to peak effect by rotarod test; assay type: toxicity, organism-based; settings: in vivo
Rattus norvegicus [34] = assay: Anticonvulsant activity in po dosed Sprague-Dawley rat assessed as protection against subcutaneous pentylenetetrazole-induced seizures; assay type: functional
[35] = Protection index, ratio of TD50 for neurotoxicity in po dosed Sprague-Dawley rat by rotarod test to ED50 for anticonvulsant activity in po dosed Sprague-Dawley rat by maximal electroshock seizure test; assay type: toxicity, organism-based; settings: in vivo, read-out: Ratio TD50/ED50
Mus musculus [36] = assay: Anticonvulsant activity in ip dosed CD1 mouse assessed as protection against subcutaneous pentylenetetrazole-induced seizures; assay type: functional; summary of the method: as §5
Mus musculus [37] = assay: Anticonvulsant activity in ip dosed CD1 mouse assessed as time to peak effect on protection against 32 mA current-induced seizure by 6 Hz psychomotor seizure test; assay type: functional; summary of the method: as §5
Mus musculus [38] = assay: Anticonvulsant activity in ip dosed CD1 mouse assessed as protection against 32 mA current-induced seizure by 6 Hz psychomotor seizure test; assay type: functional; summary of the method: as §5
Mus musculus [39] = assay: Anticonvulsant activity in ip dosed CD1 mouse assessed as protection against 50 mA current-induced seizure and measured after 0.5 hrs by maximal electroshock seizure test; assay type: functional; settings: read-out: MED; summary of the method: as §4
[40] = Neurotoxicity in po dosed Sprague-Dawley rat model by rotarod test; assay type: toxicity, organism-based; settings: in vivo
Summary of the method: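 Rats dosed orally; neurotoxicity scored on the rotarod. Screening used a fixed 30 mg/kg, with animals checked at 0.25, 0.5, 1, 2, 4 and 6 h; the reading is the number of four rats showing neurotoxicity. In quantitative runs, a median toxic dose (TD50, mg/kg) was determined after oral dosing at the time of peak effect.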

[41] = Neurotoxicity in CD1 mouse at 50 mg/kg, ip measured after 2 hrs by rotarod test; settings: in vivo
[42] = Neurotoxicity in CD1 mouse at 50 mg/kg, ip measured after 4 hrs by rotarod test; settings: in vivo
Mus musculus [43] = assay: Anticonvulsant activity in CD1 mouse assessed as protection against 32 mA current-induced seizure at 50 mg/kg, ip measured after 4 hrs by 6 Hz psychomotor seizure test
[44] = Neurotoxicity in CD1 mouse at 50 mg/kg, ip measured after 15 mins by rotarod test; settings: in vivo, 0.25 h
[45] = Neurotoxicity in CD1 mouse at 50 mg/kg, ip measured after 30 mins by rotarod test; settings: in vivo, 0.5 h
[46] = Neurotoxicity in CD1 mouse at 50 mg/kg, ip measured after 1 hr by rotarod test; settings: in vivo

Structure (SMILES) | Activity [1] | Activity [2] | Activity (Rattus norvegicus [3]) | Activity (Rattus norvegicus [4]) | Activity [5] | Activity [6] | Activity (Mus musculus [7]) | Activity (Rattus norvegicus [8]) | minimal effective dose (Mus musculus [9]) | Activity [10] | Activity [12] | Activity [13] | MED (Mus musculus [14]) | Activity (Mus musculus [15]) | minimal effective dose (Mus musculus [39]) | other results
CC(C)C1(C(C)C)NC(=O)N(CN2CCN(c3ccccc3)CC2)C1=O | Non-Toxic | Non-Toxic | inactive | inactive | Non-Toxic | Non-Toxic | inactive | inactive | 300 mg/kg | Non-Toxic | Non-Toxic | Non-Toxic | inactive | inactive |  | Activity (Rattus norvegicus [11]): inactive; Activity (Rattus norvegicus [16]): inactive; Activity [17]: Non-Toxic
O=C1NC(c2ccccc2)(c2ccccc2)C(=O)N1CN1CCN(c2ccccc2F)CC1 | Non-Toxic | Non-Toxic |  |  | Non-Toxic | Non-Toxic | inactive | inactive | 30 mg/kg | Non-Toxic | Non-Toxic | Non-Toxic | inactive | inactive |  | Activity [18]: Non-Toxic; Activity [19]: Non-Toxic; Activity [20]: Non-Toxic; Activity [21]: Non-Toxic; Activity [22]: Non-Toxic; Activity (Mus musculus [23]): Active
O=C1NC(=O)C(c2ccccc2)(c2ccccc2)N1 [PHENYTOIN] |  |  |  |  |  |  |  |  | 30 mg/kg |  |  |  | inactive | inactive | 30 mg/kg | Time (Rattus norvegicus [24]): 1 h; selectivity ratio [25]: 7.27; Time (Rattus norvegicus [26]): 1 h; minimal neurotoxic dose [27]: 100 mg/kg; Time (Rattus norvegicus [28]): 1 h; Time [29]: 1 h; MTC [30]: 100 mg/kg; Time (Mus musculus [31]): 1 h; Time (Mus musculus [32]): 1 h; Time [33]: 1 h; ED50 (Rattus norvegicus [34]): > 500 mg/kg; selectivity ratio [35]: > 35.6; ED50 (Mus musculus [36]): > 500 mg/kg; Time (Mus musculus [37]): 1 h; ED50 (Mus musculus [38]): > 60 mg/kg; TD50 [40]: > 1000 mg/kg
O=C1NC(c2ccccc2)(c2ccccc2)C(=O)N1CN1CCN(CCc2ccccc2)CC1 | Non-Toxic | Non-Toxic | inactive | Active | Non-Toxic | Non-Toxic |  | inactive | 30 mg/kg | Non-Toxic | Non-Toxic | Non-Toxic | inactive | inactive | 100 mg/kg | Activity [41]: Non-Toxic; Activity [42]: Non-Toxic; Activity (Mus musculus [43]): Active; Activity [44]: Non-Toxic; Activity [45]: Non-Toxic; Activity [46]: Non-Toxic
